# Data taken from ChEMBL document CHEMBL3272204, “Products from furans. 1. Sunthesis and anticoccidial and antimicrobial activity of 5-amino-5,6-dihydro-6-methoxy-2-methyl-2-(4'-biphenylyl)-2H-pyran-3(4H)-ones and related compounds” (1976).
# Activity calls are given as the source filed them. No cut-off for these calls is given here.
# Columns and labels:
# [1] = system: Staphylococcus; assay: Antibacterial activity against penicillin-sensitive Staphylococcus pyogenes assessed as growth inhibition after 24 hrs; type: functional
# Summary of the method: (§1)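 Halving (twofold) serial dilutions of compound in nutrient broth, in vitro. Incubated 24 hr at 37°. Value reported is the lowest concentration that inhibited growth.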
# [2] = system: Staphylococcus; assay: Antibacterial activity against penicillin-resistant Staphylococcus pyogenes assessed as growth inhibition after 24 hrs; type: functional; summary of the method: as §1
# [3] = system: Enterococcus faecalis; assay: Antibacterial activity against Streptococcus faecalis assessed as growth inhibition after 24 hrs; type: functional
# Summary of the method: (§2)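 Twofold serial dilutions in nutrient broth. The minimum concentration inhibiting visible growth was read after 24 hr incubation at 37°.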
# [4] = system: Salmonella enterica subsp. enterica serovar Pullorum; assay: (§3) Antibacterial activity against Salmonella pullorum assessed as growth inhibition after 24 hrs; type: functional; summary of the method: as §2
# [5] = system: Pseudomonas aeruginosa; assay: Antibacterial activity against Pseudomonas aeruginosa assessed as growth inhibition after 24 hrs; type: functional; summary of the method: as §2
# [6] = system: Escherichia coli; assay: Antibacterial activity against Escherichia coli 198 assessed as growth inhibition after 24 hrs; type: functional; summary of the method: as §2
# [7] = system: Klebsiella aerogenes; assay: Antibacterial activity against Aerobacter aerogenes assessed as growth inhibition after 24 hrs; type: functional; summary of the method: as §2
# [8] = system: Proteus vulgaris; assay: Antibacterial activity against Proteus vulgaris assessed as growth inhibition after 24 hrs; type: functional; summary of the method: as §2
# [9] = system: Klebsiella pneumoniae; assay: Antibacterial activity against Klebsiella pneumoniae assessed as growth inhibition after 24 hrs; type: functional; summary of the method: as §2
# [10] = system: Serratia marcescens; assay: Antibacterial activity against Serratia marcescens assessed as growth inhibition after 24 hrs; type: functional; summary of the method: as §2
# [11] = system: Candida albicans; assay: Antifungal activity against Candida albicans assessed as growth inhibition after 5 days at 37 degC; type: functional
# Summary of the method: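 Twofold serial dilutions in Sabouraud broth. The minimum inhibitory concentration was read after 5 days at 37°.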
# [12] = system: Nannizzia gypsea; assay: Antifungal activity against Microsporum gypseum assessed as growth inhibition after 10 days at 28 degC; type: functional
# Summary of the method: (§4)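 Twofold serial dilutions in Sabouraud broth. The minimum inhibitory concentration was read after 10 days at 28°.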
# [13] = Antifungal activity against Trichophyton granulosum assessed as growth inhibition after 10 days at 28 degC; type: functional; settings: Trichophyton mentagrophytes var. granulosum; summary of the method: as §4
# [14] = system: Eimeria tenella; assay: Anticoccidal activity against Eimeria tenella assessed as improved weight gain in chicken at 0.05%, po; type: functional, organism-based
# Summary of the method: (§5)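 Chickens with experimental coccidiosis received compound orally in the diet at 0.05%, starting 1 day before infection. Efficacy was judged 6 days later from survival and weight gain.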
# [15] = as §3; type: functional, Salmonella enterica subsp. enterica serovar Pullorum; summary of the method: as §2
# [16] = system: Eimeria acervulina; assay: Anticoccidal activity against Eimeria acervulina assessed as improved weight gain in chicken; type: functional, organism-based; summary of the method: as §5
# [17] = system: Eimeria tenella; assay: Anticoccidal activity against Eimeria tenella assessed as improved weight gain and mortality in chicken relative to noninfected control; type: functional, organism-based; summary of the method: as §5
# [18] = system: Eimeria acervulina; assay: Anticoccidal activity against Eimeria acervulina assessed as improved weight gain and mortality in chicken relative to noninfected control; type: functional, organism-based; summary of the method: as §5
# [19] = Staphylococcus, 24 h, read-out: MIC
# [20] = Enterococcus faecalis, 24 h, read-out: MIC
# [21] = Salmonella enterica, 24 h, read-out: MIC
# [22] = Pseudomonas aeruginosa, 24 h, read-out: MIC
# [23] = Escherichia coli, 198, 24 h, read-out: MIC
# [24] = Klebsiella aerogenes, 24 h, read-out: MIC
# [25] = Proteus vulgaris, 24 h, read-out: MIC
# [26] = Klebsiella pneumoniae, 24 h, read-out: MIC
# [27] = Serratia marcescens, 24 h, read-out: MIC
# [28] = Candida albicans, 120 h, read-out: MIC
# [29] = Nannizzia gypsea, 240 h, read-out: MIC
SMILES,MIC [1],MIC [2],MIC [3],MIC [4],MIC [5],MIC [6],MIC [7],MIC [8],MIC [9],MIC [10],MIC [11],MIC [12],MIC [13],"MIC [11, 28]","MIC [12, 29]",Activity [17],further results
COC1OC(C)(c2ccc(-c3ccccc3)cc2)C(O)CC1N1CCOCC1 (configuration not stated),inactive,inactive,inactive,inactive,inactive,inactive,inactive,inactive,inactive,inactive,inactive,inactive,inactive,–,–,–,Activity [14]: inactive
"COC1C=CC(=O)C(C)(c2ccc(-c3ccccc3)cc2)O1 (single isomer, unassigned; isomer 1)",6.2 µg/mL,6.2 µg/mL,6.2 µg/mL,–,6.2 µg/mL,6.2 µg/mL,6.2 µg/mL,6.2 µg/mL,6.2 µg/mL,6.2 µg/mL,16 µg/mL,2 µg/mL,–,–,–,–,MIC [15]: 6.2 µg/mL
CNC1CC(O)C(C)(c2ccc(-c3ccccc3)cc2)OC1OC (configuration not stated),inactive,inactive,inactive,inactive,inactive,inactive,inactive,inactive,inactive,inactive,inactive,inactive,inactive,–,–,–,Activity [14]: inactive; Activity [16]: inactive
COC1C=CC(=O)C(C)(c2ccc(-c3ccccc3)cc2)O1 (stereo in doubt; 1a) [listing 1 of 2 here],–,–,–,–,–,–,–,–,–,–,–,–,–,32 µg/mL,2 µg/mL,–,"MIC [1, 19]: 6.2 µg/mL; MIC [2, 19]: 6.2 µg/mL; MIC [3, 20]: 6.2 µg/mL; MIC [15, 21]: 6.2 µg/mL; MIC [5, 22]: 6.2 µg/mL; MIC [6, 23]: 6.2 µg/mL; MIC [7, 24]: 6.2 µg/mL; MIC [8, 25]: 6.2 µg/mL; MIC [9, 26]: 6.2 µg/mL; MIC [10, 27]: 6.2 µg/mL"
CNC(=O)OC1C=CC(=O)C(C)(c2ccc(-c3ccccc3)cc2)O1 (configuration not stated),inactive,inactive,inactive,inactive,inactive,inactive,inactive,inactive,inactive,inactive,–,–,1.6 µg/mL,250 µg/mL,1.6 µg/mL,Active,Activity [16]: inactive
COC1C=CC(=O)C(C)(c2ccc(-c3ccccc3)cc2)O1 (stereo in doubt; 1a) [listing 2 of 2 here],–,–,–,–,–,–,–,–,–,–,–,–,1 µg/mL,–,–,Active,–
"COC1OC(C)(c2ccc(-c3ccccc3)cc2)C(=O)CC1N(C)C (single isomer, unassigned; isomer 1) [listing 1 of 2 here]",–,–,–,–,–,–,–,–,–,–,–,–,8 µg/mL,–,–,Active,Activity [18]: Active
"COC1OC(C)(c2ccc(-c3ccccc3)cc2)C(=O)CC1N(C)C (single isomer, unassigned; isomer 1) [listing 2 of 2 here]",6.2 µg/mL,6.2 µg/mL,6.2 µg/mL,–,6.2 µg/mL,6.2 µg/mL,6.2 µg/mL,6.2 µg/mL,6.2 µg/mL,6.2 µg/mL,16 µg/mL,8 µg/mL,–,–,–,–,MIC [15]: 6.2 µg/mL
COC1OC(C)(c2ccc(-c3ccccc3)cc2)C(=O)CC1N(C)C (stereo in doubt; 2a),–,–,–,–,–,–,–,–,–,–,–,–,–,16 µg/mL,4 µg/mL,–,"MIC [1, 19]: 3.2 µg/mL; MIC [2, 19]: 3.2 µg/mL; MIC [3, 20]: 3.2 µg/mL; MIC [15, 21]: 3.2 µg/mL; MIC [5, 22]: 3.2 µg/mL; MIC [6, 23]: 3.2 µg/mL; MIC [7, 24]: 3.2 µg/mL; MIC [8, 25]: 3.2 µg/mL; MIC [9, 26]: 3.2 µg/mL; MIC [10, 27]: 3.2 µg/mL"
"COC1OC(C)(c2ccc(-c3ccccc3)cc2)C(O)CC1N(C)C (single isomer, unassigned; isomer 1)",inactive,inactive,inactive,inactive,inactive,inactive,inactive,inactive,inactive,inactive,inactive,inactive,inactive,–,–,Active,Activity [18]: Active
